Results as given in ChEMBL document CHEMBL2434878, “Synthesis and antimycobacterial activity of analogues of the bioactive natural products sampangine and cleistopholine” (Eur J Med Chem, 2013).
Converted amounts (≈) assume the structure as drawn.

Legend:
[1] = system: Mycobacterium tuberculosis; experiment: Antimicrobial activity against Mycobacterium tuberculosis H37Rv ATCC 27294 expressing luciferase reporter gene assessed as growth inhibition at 0.1 uM after 6 days by luminometry relative to control; assay type: functional; conditions: H37Rv ATCC 27294, 144 h, read-out: GI
Outline: (§1)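 Single-concentration screen of the luminescent H37Rv reporter strain in 7H9-10% FCS, inoculated at 50,000 RLU/ml, 6 days at 37 °C. Luminescence was read after n-decanal addition. Percent inhibition is versus the untreated culture, as the mean of triplicate cultures.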

[2] = system: Mycobacterium tuberculosis; experiment: Antimicrobial activity against Mycobacterium tuberculosis H37Rv ATCC 27294 expressing luciferase reporter gene assessed as growth inhibition at 1 uM after 6 days by luminometry relative to control; assay type: functional; conditions: H37Rv ATCC 27294, 144 h, read-out: GI; outline: as §1
[3] = system: Mycobacterium tuberculosis; experiment: Antimicrobial activity against Mycobacterium tuberculosis H37Rv ATCC 27294 expressing luciferase reporter gene assessed as growth inhibition at 10 uM after 6 days by luminometry relative to control; assay type: functional; conditions: H37Rv ATCC 27294, 144 h, read-out: GI; outline: as §1
Mycobacterium ulcerans = experiment: Antimicrobial activity against Mycobacterium ulcerans 1615 expressing luciferase reporter gene assessed as growth inhibition after 6 days by luminometry; assay type: functional; conditions: Mycobacterium ulcerans, 1615, 144 h
Outline: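 Luminescent M. ulcerans 1615 carrying pSMT1 luciferase plasmid, grown at 32 °C in 7H9 with 10% OADC and 0.2% glycerol. Serial dilutions from 10 mM DMSO stocks in 7H9 + 10% FCS; bacteria dosed at 50,000 RLU/ml, triplicate wells. After 6 days, light read over 10 s following 1% n-decanal in ethanol. GI50 taken at 50% growth reduction versus untreated culture.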

[4] = Antimicrobial activity against Mycobacterium avium subsp. avium ATCC 19698 expressing luciferase reporter gene assessed as growth inhibition after 6 days by luminometry; assay type: functional; conditions: ATCC 19698, 144 h
[5] = system: Mycobacterium avium subsp. paratuberculosis; experiment: Antimicrobial activity against Mycobacterium avium subsp. paratuberculosis ATCC 15769 expressing luciferase reporter gene assessed as growth inhibition after 6 days by luminometry; assay type: functional; conditions: ATCC 15769, 144 h
[6] = system: Mycobacterium tuberculosis; experiment: Antimicrobial activity against Mycobacterium tuberculosis H37Rv ATCC 27294 expressing luciferase reporter gene infected in mouse J774 macrophages assessed as intracellular growth inhibition at 0.5 uM after 4 days by luminometry relative to untreated control; assay type: functional; conditions: H37Rv ATCC 27294, J774, 96 h, read-out: GI
Outline: (§2)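 J774.A1 murine macrophages were seeded at 40,000 cells/well, recovered overnight and infected with luminescent H37Rv. From 24 h post-infection, cells were treated for 4 days in DMEM with penicillin and fungizone, without gentamicin. Growth was read by luminescence after 1% n-decanal and expressed as percent inhibition versus untreated, in triplicate. Macrophage viability was checked by trypan blue.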

[7] = system: Mycobacterium tuberculosis; experiment: Antimicrobial activity against Mycobacterium tuberculosis H37Rv ATCC 27294 expressing luciferase reporter gene infected in mouse J774 macrophages assessed as intracellular growth inhibition at 1 uM after 4 days by luminometry relative to untreated control; assay type: functional; conditions: H37Rv ATCC 27294, J774, 96 h, read-out: GI; outline: as §2
[8] = system: Mycobacterium tuberculosis; experiment: Antimicrobial activity against Mycobacterium tuberculosis H37Rv ATCC 27294 expressing luciferase reporter gene infected in mouse J774 macrophages assessed as intracellular growth inhibition at 2 uM after 4 days by luminometry relative to untreated control; assay type: functional; conditions: H37Rv ATCC 27294, J774, 96 h, read-out: GI; outline: as §2
[9] = Therapeutic index, ratio of IC50 for human HepG2/C3A cells to GI50 for Mycobacterium tuberculosis H37Rv ATCC 27294; assay type: cell-based; conditions: read-out: TI
Outline: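 TI is NI50/GI50. NI50 came from a neutral red uptake assay in C3A hepatocytes (40,000 cells/well, 24 h exposure at 37 °C, 3 h dye, OD 530 nm with 620 nm reference): the concentration reducing dye uptake by 50%. GI50 came from the 6-day luminescent H37Rv assay.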

[10] = Cytotoxicity against human HepG2/C3A cells after 24 hrs by neutral red dye uptake assay; assay type: cell-based
[11] = system: Mycobacterium tuberculosis; experiment: Antimicrobial activity against Mycobacterium tuberculosis H37Rv ATCC 27294 expressing luciferase reporter gene assessed as growth inhibition after 6 days by luminometry; assay type: functional; conditions: H37Rv ATCC 27294, 144 h
Outline: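 Luminescent H37Rv (pSMT1, V. harveyi luciferase) was declumped by filtration, adjusted to 50,000 RLU/ml in 7H9-10% FCS, and exposed to serial compound dilutions in triplicate for 6 days at 37 °C. Light was read for 10 s after adding 1% n-decanal. GI50 is the concentration giving 50% growth reduction versus untreated culture.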

[12] = system: Mycobacterium tuberculosis; experiment: Antimicrobial activity against Mycobacterium tuberculosis H37Rv ATCC 27294 expressing luciferase reporter gene assessed as reduction in bacterial count after 6 days by luminometry; assay type: functional; conditions: H37Rv ATCC 27294, 144 h
Outline: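 MIC by serial dilution in the 6-day luminescent H37Rv assay (7H9-10% FCS, 50,000 RLU/ml inoculum, triplicate wells, n-decanal read-out). MIC is the concentration giving at least one log10 reduction in signal versus the untreated control.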

| SMILES | inhibition of growth at 0.1 µM [1] | inhibition of growth at 1 µM [2] | inhibition of growth at 10 µM [3] | GI50 (Mycobacterium ulcerans) | GI50 [4] | GI50 [5] | inhibition of growth at 0.5 µM [6] | inhibition of growth at 1 µM [7] | inhibition of growth at 2 µM [8] | selectivity ratio [9] | IC50 [10] | GI50 [11] | MIC90 [12] |
| --- | --- | --- | --- | --- | --- | --- | --- | --- | --- | --- | --- | --- | --- |
| Cc1ccc(-c2cc3c(c(C)n2)C(=O)c2ccccc2C3=O)cc1 | 54% | 63% | 99% | – | – | – | – | – | – | – | – | – | – |
| Cc1ccc(-c2cc(O)c3c(c2)C(=O)c2ccccc2C3=O)cc1 | 21% | 35% | 98% | – | – | – | – | – | – | – | – | – | – |
| COc1ccc(OC)c(-c2cc3c(c(C)n2)C(=O)c2ccccc2C3=O)c1 | < 10% | 35% | 86% | – | – | – | – | – | – | – | – | – | – |
| Cc1cncc2c1C(=O)c1ccccc1C2=O | < 10% | 11% | 48% | – | – | – | – | – | – | – | – | – | – |
| O=C1c2ccccc2C(=O)c2c(O)cc(-c3ccccc3)cc21 | 15% | 88% | 100% | 12.6 µM | 5.02 µM | 4.71 µM | 36.6% | 49% | 68.3% | 12.6 | 10.8 µM | 860 nM | 2.12 µM (≈ 0.637 µg/mL) |
| Cc1nc(-c2ccccc2)cc2c1C(=O)c1ccccc1C2=O | 21% | 66% | 98% | – | – | – | – | – | – | – | – | – | – |
| CN(C)/C=C/c1cncc2c1C(=O)c1ccccc1C2=O | < 10% | 17% | 53% | – | – | – | – | – | – | – | – | – | – |
| CN(C)/C=C/c1nc(-c2ccccc2)cc2c1C(=O)c1ccccc1C2=O | 45% | 100% | 100% | 8.65 µM | 4.89 µM | 3.68 µM | 13.4% | 34.6% | 49.5% | 46.9 | 24.4 µM | 520 nM | 1.4 µM (≈ 0.496 µg/mL) |
| CN(C)/C=C/c1nc(-c2ccc(Cl)cc2)cc2c1C(=O)c1ccccc1C2=O | 34% | 91% | 100% | 7.69 µM | 3.88 µM | 3.95 µM | 19.8% | 35.6% | 54.4% | 34.2 | 18.8 µM | 550 nM | 1.1 µM (≈ 0.428 µg/mL) |
| CN(C)/C=C/c1nc(C(C)(C)C)cc2c1C(=O)c1ccccc1C2=O | 21% | 53% | 73% | – | – | – | – | – | – | – | – | – | – |
| Cc1ccc(-c2cc3c4c(nccc4n2)-c2ccccc2C3=O)cc1 | 73% | 100% | 100% | – | – | – | 7% | 34.6% | 47.2% | 16.6 | 7.14 µM | 430 nM | 1.31 µM (≈ 0.422 µg/mL) |
| O=C1c2ccccc2-c2nccc3nc(-c4ccc(F)cc4)cc1c23 | 53% | 100% | 100% | 9.23 µM | 3.98 µM | 3.56 µM | 15.3% | 30.2% | 65.5% | > 72.4 | > 50 µM | 690 nM | 1.5 µM (≈ 0.489 µg/mL) |
| COc1ccc(OC)c(-c2cc3c4c(nccc4n2)-c2ccccc2C3=O)c1 | 39% | 75% | 87% | – | – | – | – | – | – | – | – | – | – |
| NNC(=O)c1ccncc1 [ISONIAZID] | 99% | 100% | 100% | – | – | – | 76.4% | 92.8% | 97.3% | – | – | 10 nM | 0.09 µM (≈ 0.0123 µg/mL) |
| Cc1nc(-c2ccc(Cl)cc2)cc2c1C(=O)c1ccccc1C2=O | 42% | 68% | 100% | – | – | – | – | – | – | – | – | – | – |
| O=C1c2ccccc2-c2nccc3nc(-c4ccc(Cl)cc4)cc1c23 | 77% | 99% | 99% | – | – | – | 2.27% | 20.3% | 44.2% | > 69.4 | > 50 µM | 720 nM | 1.85 µM (≈ 0.634 µg/mL) |
| O=C1c2ccccc2-c2nccc3cncc1c23 | 11% | 25% | 62% | – | – | – | – | – | – | – | – | – | – |
| COc1ccc(-c2cc3c(c(C)n2)C(=O)c2ccccc2C3=O)cc1 | 32% | 70% | 100% | – | – | – | – | – | – | – | – | – | – |
| Cc1nc(-c2ccc(F)cc2)cc2c1C(=O)c1ccccc1C2=O | 41% | 68% | 100% | – | – | – | – | – | – | – | – | – | – |
| Cc1nc(C(C)C)cc2c1C(=O)c1ccccc1C2=O | < 10% | 24% | 54% | – | – | – | – | – | – | – | – | – | – |
| Cc1nc(C(C)(C)C)cc2c1C(=O)c1ccccc1C2=O | < 10% | 18% | 51% | – | – | – | – | – | – | – | – | – | – |
| Cc1nccc2c1C(=O)c1ccccc1C2=O | 10% | 22% | 58% | – | – | – | – | – | – | – | – | – | – |
| CC(C)(C)c1ccc(-c2cc3c4c(nccc4n2)-c2ccccc2C3=O)cc1 | 32% | 41% | 73% | – | – | – | – | – | – | – | – | – | – |
| COc1ccc(OC)c(-c2cc3c(c(/C=C/N(C)C)n2)C(=O)c2ccccc2C3=O)c1 | 35% | 47% | 87% | – | – | – | – | – | – | – | – | – | – |
